From ChEMBL document CHEMBL1138849, “5-substituted tetrazoles as bioisosteres of carboxylic acids. Bioisosterism and mechanistic studies on glutathione reductase inhibitors as antimalarials” (J Med Chem, 2004)

B1: Glutathione reductase (Plasmodium falciparum 3D7), O15770 (protein)
chain: MYKHRYFHFFFFFFFFLVSTKIIRSFTFLNNNTNLSNPVYFKKKANMVYDLIVIGGGSGGMAAARRAARHNAKVALVEKSRLGGTCVNVGCVPKKIMFNAASVHDILENSRHYGFDTKFSFNLPLLVERRDKYIQRLNNIYRQNLSKDKVDLYEGTASFLSENRILIKGTKDNNNKDNGPLNEEILEGRNILIAVGNKPVFPPVKGIENTISSDEFFNIKESKKIGIVGSGYIAVELINVIKRLGIDSYIFARGNRILRKFDESVINVLENDMKKNNINIVTFADVVEIKKVSDKNLSIHLSDGRIYEHFDHVIYCVGRSPDTENLNLEKLNVETNNNYIVVDENQRTSVNNIYAVGDCCMVKKSKEIEDLNLLKLYNEETYLNKKENVTEDIFYNVQLTPVAINAGRLLADRLFLKKTRKTNYKLIPTVIFSHPPIGTIGLSEEAAIQIYGKENVKIYESKFTNLFFSVYDIEPELKEKTYLKLVCVGKDELIKGLHIIGLNADEIVQGFAVALKMNATKKDFDETIPIHPTAAEEFLTLQPWMK
B2: Glutathione reductase, mitochondrial (Homo sapiens), P00390 (protein)
chain: MALLPRALSAGAGPSWRRAARAFRGFLLLLPEPAALTRALSRAMACRQEPQPQGPPPAAGAVASYDYLVIGGGSGGLASARRAAELGARAAVVESHKLGGTCVNVGCVPKKVMWNTAVHSEFMHDHADYGFPSCEGKFNWRVIKEKRDAYVSRLNAIYQNNLTKSHIEIIRGHAAFTSDPKPTIEVSGKKYTAPHILIATGGMPSTPHESQIPGASLGITSDGFFQLEELPGRSVIVGAGYIAVEMAGILSALGSKTSLMIRHDKVLRSFDSMISTNCTEELENAGVEVLKFSQVKEVKKTLSGLEVSMVTAVPGRLPVMTMIPDVDCLLWAIGRVPNTKDLSLNKLGIQTDDKGHIIVDEFQNTNVKGIYAVGDVCGKALLTPVAIAAGRKLAHRLFEYKEDSKLDYNNIPTVVFSHPPIGTVGLTEDEAIHKYGIENVKTYSTSFTPMYHAVTKRKTKCVMKMVCANKEEKVVGIHMQGLGCDEMLQGFAVAVKMGATKADFDNTVAIHPTSSEELVTLR

What was measured:
[1] = substrate: CC1=CC(=O)c2ccccc2C1=O; assay: Michaelis-Menten constant against Plasmodium falciparum glutathione reductase
Method in brief: (§1)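 Recombinant human or P. falciparum GR run as a quinone reductase without GSSG. Mix: 100 mM phosphate pH 7.0, 200 mM KCl, 100 μM NADPH, 1% DMSO, enzyme, and naphthoquinone at 10 levels from 10 to 400 μM. NADPH oxidation read at 340 nm (ε 6.22 mM⁻¹ cm⁻¹). Steady-state rates fitted to Michaelis–Menten by nonlinear regression to give Km and Vmax; kcat and kcat/Km calculated.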

[2] = compound: N[C@@H](CCC(=O)N[C@@H](CSSC[C@H](NC(=O)CC[C@H](N)C(=O)O)C(=O)NCC(=O)O)C(=O)NCC(=O)O)C(=O)O; assay: Inhibitory concentration against glutathione reductase (In presence of NADPH); settings: Plasmodium falciparum
[3] = substrate: CC1=CC(=O)c2ccccc2C1=O; assay: Michaelis-Menten constant against human glutathione reductase; method in brief: as §1

Row | Protein | Km [1] | Km [2] | Km [3]
1 | B1 | 82.2 µM | 115 µM | –
2 | B2 | – | – | 31.2 µM
